Reference: ChEMBL document CHEMBL4024801, “Synthesis and Structure-Activity Relationship (SAR) Studies of Novel Pyrazolopyridine Derivatives as Inhibitors of Enterovirus Replication” (J Med Chem, 2018)

Experiments:
Format in all cases: functional, cell-based
Poliovirus 1 = assay: Antiviral activity against Poliovirus 1 infected in human HeLa-RW cells assessed as protection against virus-induced cytopathic effect after 3 to 4 days by crystal violet staining-based spectrophotometric method; conditions: Enterovirus C
In short: (§1)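 HeLa-RW cells grown in DMEM with penicillin, streptomycin, glutamine and 10% FBS. They were infected at a low MOI pre-set to give full CPE in 3-4 days. Compound in DMSO was added as serial 2-fold dilutions (7 points), each in triplicate. When control CPE was maximal, cells were fixed with 4% formaldehyde, stained with 0.25% crystal violet and read at OD590. EC50 came from a four-parameter or sigmoidal fit.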

Enterovirus A71 = assay: Antiviral activity against Enterovirus A71 infected in monkey LLC-MK2 cells assessed as protection against virus-induced cytopathic effect after 3 to 4 days by crystal violet staining-based spectrophotometric method; conditions: Enterovirus A
In short: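 EV-A71 was tested in LLC-MK2 cells grown in DMEM with 10% FBS, penicillin, streptomycin and glutamine, at a low MOI preset to give full CPE in 3–4 days. Compound was dissolved in DMSO and diluted 2-fold, in triplicate. Cells were fixed with formaldehyde when control CPE was maximal, then stained with crystal violet and read at OD590. EC50 came from a 7-point four-parameter or sigmoidal fit.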

Poliovirus 3 = assay: Antiviral activity against Poliovirus 3 infected in human HeLa-RW cells assessed as protection against virus-induced cytopathic effect after 3 to 4 days by crystal violet staining-based spectrophotometric method; conditions: Enterovirus C; in short: as §1
Coxsackievirus B3 = assay: Antiviral activity against Coxsackievirus B3 infected in human HeLa-RW cells assessed as protection against virus-induced cytopathic effect after 3 to 4 days by crystal violet staining-based spectrophotometric method; conditions: Enterovirus B; in short: as §1

CC(C)n1ncc2c(C(=O)Nc3cc(F)cc(F)c3)cc(-c3cccs3)nc21
EC50 (Poliovirus 1): > 10 µM
EC50 (Enterovirus A71): > 10 µM
EC50 (Poliovirus 3): > 10 µM
EC50 (Coxsackievirus B3): > 10 µM

CC(C)n1ncc2c(C(=O)N(C)c3ccccn3)cc(-c3cccs3)nc21
EC50 (Poliovirus 1): > 10 µM
EC50 (Enterovirus A71): > 10 µM
EC50 (Poliovirus 3): > 10 µM
EC50 (Coxsackievirus B3): > 25 µM

CC(C)n1ncc2c(NC(=O)c3cc(-c4cccs4)nc4c3cnn4C(C)C)cc(-c3cccs3)nc21
EC50 (Poliovirus 1): > 10 µM
EC50 (Enterovirus A71): > 10 µM
EC50 (Poliovirus 3): > 10 µM
EC50 (Coxsackievirus B3): > 10 µM

CC(C)n1ncc2c(C(=O)Nc3ccccc3F)cc(-c3nccs3)nc21
EC50 (Poliovirus 1): > 10 µM
EC50 (Enterovirus A71): > 10 µM
EC50 (Poliovirus 3): > 10 µM
EC50 (Coxsackievirus B3): > 10 µM

CC(C)n1ncc2c(S(=O)(=O)Nc3ccc(F)cc3)cc(-c3cccs3)nc21
EC50 (Poliovirus 1): > 10 µM
EC50 (Enterovirus A71): > 10 µM
EC50 (Poliovirus 3): > 10 µM
EC50 (Coxsackievirus B3): > 10 µM

CC(C)n1ncc2c(C(=S)Nc3ccc(F)cc3)cc(-c3cccs3)nc21
EC50 (Poliovirus 1): > 10 µM
EC50 (Enterovirus A71): > 10 µM
EC50 (Poliovirus 3): > 10 µM
EC50 (Coxsackievirus B3): > 10 µM

CC(C)n1cnc2c(C(=O)Nc3ccc(F)cc3)cc(-c3cccs3)nc21
EC50 (Poliovirus 1): > 10 µM
EC50 (Enterovirus A71): > 10 µM
EC50 (Poliovirus 3): > 10 µM
EC50 (Coxsackievirus B3): > 10 µM

CC(C)n1ncc2c(C(=O)Nc3ccc(F)cc3)nc(-c3cccs3)nc21
EC50 (Poliovirus 1): > 10 µM
EC50 (Enterovirus A71): > 10 µM
EC50 (Poliovirus 3): > 10 µM
EC50 (Coxsackievirus B3): > 10 µM

CC(C)n1ncc2c(NS(=O)(=O)c3ccc(F)cc3)cc(-c3cccs3)nc21
EC50 (Poliovirus 1): > 10 µM
EC50 (Enterovirus A71): > 10 µM
EC50 (Poliovirus 3): > 10 µM
EC50 (Coxsackievirus B3): > 10 µM

CC(C)n1ncc2c(C(=O)Nc3ccc(S(N)(=O)=O)cc3)cc(-c3cccs3)nc21
EC50 (Poliovirus 1): > 10 µM
EC50 (Enterovirus A71): > 10 µM
EC50 (Poliovirus 3): > 10 µM
EC50 (Coxsackievirus B3): > 10 µM

CC(C)n1ncc2c(C(=O)Nc3ccccc3C(F)(F)F)cc(-c3cccs3)nc21
EC50 (Poliovirus 1): > 10 µM
EC50 (Enterovirus A71): > 10 µM
EC50 (Poliovirus 3): > 10 µM
EC50 (Coxsackievirus B3): > 10 µM

CC(C)n1ccc2c(C(=O)Nc3ccncc3)cc(-c3cccs3)nc21
EC50 (Poliovirus 1): > 10 µM
EC50 (Enterovirus A71): > 10 µM
EC50 (Poliovirus 3): > 10 µM
EC50 (Coxsackievirus B3): > 10 µM

CC(C)n1ncc2c(C(=N)Nc3cccnc3)cc(-c3cccs3)nc21
EC50 (Poliovirus 1): > 10 µM
EC50 (Enterovirus A71): > 10 µM
EC50 (Poliovirus 3): > 10 µM
EC50 (Coxsackievirus B3): > 10 µM

CC(C)n1ncc2c(C(=O)Nc3cccc(S(N)(=O)=O)c3)cc(C3CC3)nc21
EC50 (Poliovirus 1): > 10 µM
EC50 (Enterovirus A71): > 10 µM
EC50 (Poliovirus 3): > 10 µM
EC50 (Coxsackievirus B3): > 10 µM

CC(C)n1ncc2c(C(=O)Nc3ccc(F)cc3Br)cc(-c3cccs3)nc21
EC50 (Poliovirus 1): > 10 µM
EC50 (Enterovirus A71): > 10 µM
EC50 (Poliovirus 3): > 10 µM
EC50 (Coxsackievirus B3): > 10 µM

CC(C)n1ncc2c(C(=O)Nc3ccncc3)cc(-c3ccsc3)nc21
EC50 (Poliovirus 1): > 10 µM
EC50 (Enterovirus A71): > 10 µM
EC50 (Poliovirus 3): > 10 µM
EC50 (Coxsackievirus B3): > 10 µM

CC(C)n1nnc2c(C(=O)Nc3ccc(F)cc3)cc(-c3cccs3)nc21
EC50 (Poliovirus 1): > 10 µM
EC50 (Enterovirus A71): > 10 µM
EC50 (Poliovirus 3): > 10 µM
EC50 (Coxsackievirus B3): > 10 µM

CC(C)n1ncc2c(-c3nc4ccc(F)cc4o3)cc(-c3cccs3)nc21
EC50 (Poliovirus 1): > 10 µM
EC50 (Enterovirus A71): > 10 µM
EC50 (Poliovirus 3): > 10 µM
EC50 (Coxsackievirus B3): > 10 µM

CC(C)n1ncc2c(C(=N)Nc3ccc(F)cc3)cc(-c3cccs3)nc21
EC50 (Poliovirus 1): > 10 µM
EC50 (Enterovirus A71): > 10 µM
EC50 (Poliovirus 3): > 10 µM
EC50 (Coxsackievirus B3): > 10 µM

CC(C)n1ncc2c(C(=O)Nc3ccc(C(F)(F)F)cc3)cc(-c3cccs3)nc21
EC50 (Poliovirus 1): > 25 µM
EC50 (Enterovirus A71): > 25 µM
EC50 (Poliovirus 3): > 25 µM
EC50 (Coxsackievirus B3): > 25 µM

CC(C)n1ncc2c(C(=O)Nc3ccccc3F)cc(-c3cnco3)nc21
EC50 (Poliovirus 1): > 10 µM
EC50 (Enterovirus A71): > 10 µM
EC50 (Poliovirus 3): > 10 µM
EC50 (Coxsackievirus B3): > 10 µM
